Measured values as given in ChEMBL document CHEMBL3407460, “Synthesis of novel thiazole-based 8,9-dihydro-7H-pyrimido[4,5-b][1,4]diazepines as potential antitumor and antifungal agents” (2015).

Legend:
Assay type in all cases: functional
K562 = assay: Antitumor activity against human K562 cells after 48 hrs by Sulforhodamine B assay; details: K562, 48 h
Summary of the method: (§1)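 NCI 60-cell-line screen. Secondary five-dose test at 100, 10, 1.0, 0.1 and 0.01 µM with continuous drug exposure for 48 h. Cell growth was estimated by sulforhodamine B protein staining. […] LC50 was also reported.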

[1] = Antitumor activity against human SF539 cells after 48 hrs by Sulforhodamine B assay; details: SF-539, 48 h; summary of the method: as §1
[2] = Antitumor activity against human PC3 cells after 48 hrs by Sulforhodamine B assay; details: PC-3, 48 h; summary of the method: as §1
[3] = Antitumor activity against human SF295 cells after 48 hrs by Sulforhodamine B assay; details: SF-295, 48 h; summary of the method: as §1
M14 = assay: Antitumor activity against human M14 cells after 48 hrs by Sulforhodamine B assay; details: M14, 48 h; summary of the method: as §1
MDA-MB-231 = assay: Antitumor activity against human MDA-MB-231 cells after 48 hrs by Sulforhodamine B assay; details: MDA-MB-231, 48 h; summary of the method: as §1
KM12 = assay: Antitumor activity against human KM12 cells after 48 hrs by Sulforhodamine B assay; details: KM12, 48 h; summary of the method: as §1
NCI-H522 = assay: Antitumor activity against human NCI-H522 cells after 48 hrs by Sulforhodamine B assay; details: NCI-H522, 48 h; summary of the method: as §1
DU-145 = assay: Antitumor activity against human DU145 cells after 48 hrs by Sulforhodamine B assay; details: DU-145, 48 h; summary of the method: as §1
SR = assay: Antitumor activity against human SR cells after 48 hrs by Sulforhodamine B assay; summary of the method: as §1
[4] = Antitumor activity against human NCI-ADR-RES cells after 48 hrs by Sulforhodamine B assay; summary of the method: as §1
NCI-H23 = assay: Antitumor activity against human NCI-H23 cells after 48 hrs by Sulforhodamine B assay; details: NCI-H23, 48 h; summary of the method: as §1
IGROV-1 = assay: Antitumor activity against human IGROV1 cells after 48 hrs by Sulforhodamine B assay; details: IGROV-1, 48 h; summary of the method: as §1
NCI-H460 = assay: Antitumor activity against human NCI-H460 cells after 48 hrs by Sulforhodamine B assay; details: NCI-H460, 48 h; summary of the method: as §1
Malme-3M = assay: Antitumor activity against human MALME-3M cells after 48 hrs by Sulforhodamine B assay; summary of the method: as §1
[5] = Antitumor activity against human BT549 cells after 48 hrs by Sulforhodamine B assay; details: BT-549, 48 h; summary of the method: as §1
[6] = Antitumor activity against human OVCAR8 cells after 48 hrs by Sulforhodamine B assay; details: OVCAR-8, 48 h; summary of the method: as §1
MDA-MB-435 = assay: Antitumor activity against human MDA-MB-435 cells after 48 hrs by Sulforhodamine B assay; details: MDA-MB-435, 48 h; summary of the method: as §1
NCI-H226 = assay: Antitumor activity against human NCI-H226 cells after 48 hrs by Sulforhodamine B assay; details: NCI-H226, 48 h; summary of the method: as §1
A549 = assay: Antitumor activity against human A549 cells after 48 hrs by Sulforhodamine B assay; details: A549, 48 h; summary of the method: as §1
[7] = Antitumor activity against human OVCAR3 cells after 48 hrs by Sulforhodamine B assay; details: OVCAR-3, 48 h; summary of the method: as §1
MDA-MB-468 = assay: Antitumor activity against human MDA-MB-468 cells after 48 hrs by Sulforhodamine B assay; details: MDA-MB-468, 48 h; summary of the method: as §1
[8] = Antitumor activity against human OVCAR5 cells after 48 hrs by Sulforhodamine B assay; details: OVCAR-5, 48 h; summary of the method: as §1
SNB-75 = assay: Antitumor activity against human SNB75 cells after 48 hrs by Sulforhodamine B assay; details: SNB-75, 48 h; summary of the method: as §1
[9] = Antitumor activity against human HCT15 cells after 48 hrs by Sulforhodamine B assay; details: HCT-15, 48 h; summary of the method: as §1
[10] = Antitumor activity against human HCT116 cells after 48 hrs by Sulforhodamine B assay; details: HCT-116, 48 h; summary of the method: as §1
SW-620 = assay: Antitumor activity against human SW620 cells after 48 hrs by Sulforhodamine B assay; details: SW-620, 48 h; summary of the method: as §1
SK-MEL-2 = assay: Antitumor activity against human SK-MEL-2 cells after 48 hrs by Sulforhodamine B assay; details: SK-MEL-2, 48 h; summary of the method: as §1
SF-268 = assay: Antitumor activity against human SF268 cells after 48 hrs by Sulforhodamine B assay; details: SF-268, 48 h; summary of the method: as §1
SNB-19 = assay: Antitumor activity against human SNB19 cells after 48 hrs by Sulforhodamine B assay; details: SNB-19, 48 h; summary of the method: as §1
[11] = Antitumor activity against human MOLT4 cells after 48 hrs by Sulforhodamine B assay; details: MOLT-4, 48 h; summary of the method: as §1
SK-MEL-28 = assay: Antitumor activity against human SK-MEL-28 cells after 48 hrs by Sulforhodamine B assay; details: SK-MEL-28, 48 h; summary of the method: as §1
[12] = Antitumor activity against human HOP92 cells after 48 hrs by Sulforhodamine B assay; details: HOP-92, 48 h; summary of the method: as §1
[13] = Antitumor activity against human HCC2998 cells after 48 hrs by Sulforhodamine B assay; details: HCC 2998, 48 h; summary of the method: as §1
[14] = Antitumor activity against human RPMI8226 cells after 48 hrs by Sulforhodamine B assay; details: RPMI-8226, 48 h; summary of the method: as §1
[15] = Antitumor activity against human SKOV3 cells after 48 hrs by Sulforhodamine B assay; details: SK-OV-3, 48 h; summary of the method: as §1
[16] = Antitumor activity against human UACC62 cells after 48 hrs by Sulforhodamine B assay; details: UACC-62, 48 h; summary of the method: as §1
[17] = Antitumor activity against human LOXIMVI cells after 48 hrs by Sulforhodamine B assay; details: LOX IMVI; summary of the method: as §1
HL-60(TB) = assay: Antitumor activity against human HL-60(TB) cells after 48 hrs by Sulforhodamine B assay; details: HL-60, 48 h; summary of the method: as §1
[18] = read-out: LC50 (the source's name)

Nc1ncnc2c1N=C(c1ccc3c(c1)OCO3)CC(c1sc(Cl)nc1Cl)N2 (stereo not drawn) showed a GI50 (K562) of 0.54 µM, a CC50 (K562; [18]) of over 100 µM and a GI50 [1] of 2.22 µM. The CC50 [1, 18] was 33.6 µM, the GI50 [2] was 5.15 µM and the CC50 [2, 18] was over 100 µM. It also gave a GI50 [3] of 2.21 µM, a CC50 [3, 18] of 39.8 µM and a GI50 (M14) of 2.01 µM. It also gave a CC50 (M14; [18]) of 44.6 µM, a GI50 (MDA-MB-231) of 5.81 µM and an LC50 (concentration killing 50% of cells) (MDA-MB-231) of 55.7 µM. The GI50 (KM12) was 3.93 µM, the CC50 (KM12; [18]) was 73.6 µM and the GI50 (NCI-H522) was 2.51 µM. For the same compound, the CC50 (NCI-H522; [18]) was 55.3 µM, the GI50 (DU-145) was 8.45 µM and the CC50 (DU-145; [18]) was over 100 µM. It also gave a GI50 (SR) of 1.9 µM, a CC50 (SR; [18]) of over 100 µM and a GI50 [4] of 3.55 µM. For the same compound, the CC50 [4, 18] was over 100 µM, the GI50 (NCI-H23) was 8.87 µM and the LC50 (NCI-H23) was over 100 µM. The GI50 (IGROV-1) was 10.4 µM, the CC50 (IGROV-1; [18]) was over 100 µM and the GI50 (NCI-H460) was 3.99 µM. For the same compound, the LC50 (NCI-H460) was over 100 µM, the GI50 (Malme-3M) was 14.3 µM and the CC50 (Malme-3M; [18]) was 59.2 µM. It also gave a GI50 [5] of 3.79 µM, a CC50 [5, 18] of 53.9 µM and a GI50 [6] of 4.86 µM. For the same compound, the LC50 (concentration killing 50% of cells) [6] was over 100 µM, the GI50 (MDA-MB-435) was 0.35 µM and the CC50 (MDA-MB-435; [18]) was 48.4 µM. For the same compound, the GI50 (NCI-H226) was 17.7 µM, the CC50 (NCI-H226; [18]) was over 100 µM and the GI50 (A549) was 6.47 µM. For the same compound, the CC50 (A549; [18]) was over 100 µM, the GI50 [7] was 3.94 µM and the CC50 [7, 18] was 66.8 µM. The GI50 (MDA-MB-468) was 1.65 µM, the LC50 (MDA-MB-468) was over 100 µM and the GI50 [8] was 6.03 µM. The LC50 [8] was over 100 µM, the GI50 (SNB-75) was 1.39 µM and the LC50 (concentration killing 50% of cells) (SNB-75) was 61.4 µM. The GI50 [9] was 1.07 µM, the CC50 [9, 18] was over 100 µM and the GI50 [10] was 3.42 µM. It also gave a CC50 [10, 18] of 44.5 µM, a GI50 (SW-620) of 2.98 µM and a CC50 (SW-620; [18]) of over 100 µM. It also gave a GI50 (SK-MEL-2) of 5.19 µM, an LC50 (SK-MEL-2) of 48.6 µM and a GI50 (SF-268) of 9.84 µM. It also gave a CC50 (SF-268; [18]) of 92.2 µM, a GI50 (SNB-19) of 4.83 µM and an LC50 (SNB-19) of over 100 µM. For the same compound, the GI50 [11] was 5.91 µM, the LC50 [11] was over 100 µM and the GI50 (SK-MEL-28) was 7.63 µM. For the same compound, the LC50 (SK-MEL-28) was 91.6 µM, the GI50 [12] was 4.25 µM and the CC50 [12, 18] was 77.5 µM. It also gave a GI50 [13] of 6.11 µM, a CC50 [13, 18] of 48.8 µM and a GI50 [14] of 4.66 µM. It also gave an LC50 (concentration causing 50% net cell kill) [14] of over 100 µM, a GI50 [15] of 2.78 µM and a CC50 [15, 18] of over 100 µM. It also gave a GI50 [16] of 2.17 µM, an LC50 [16] of 63.9 µM and a GI50 [17] of 7.02 µM. It also gave a CC50 [17, 18] of 75.6 µM, a GI50 (HL-60(TB)) of 36.1 µM and a CC50 (HL-60(TB); [18]) of over 100 µM.
